# ChEMBL document CHEMBL1125369, “Synthesis, absolute configuration, stereoselectivity, and receptor selectivity of (alpha R, beta S)-alpha,beta-dimethylhistamine, a novel high potent histamine H3 receptor agonist” (J Med Chem, 1992)
# pEC50: −log10 of the molar value.
# Experiments:
# Cavia porcellus [1] = species: Cavia porcellus; test: In vitro H1 agonistic activity by taking guinea pig ileum contraction
# Cavia porcellus [2] = species: Cavia porcellus; test: In vitro H2 agonistic activity by taking spontaneously beating guinea pig right atrium; details: Cardiac atrium
# [3] = molecular target: Histamine H2 receptor (Cavia porcellus) (UniProt P47747); test: Intrinsic activity against histamine H2 receptor in guinea pig right atrium; type: tissue-based; details: Cardiac atrium
# Sequence of Histamine H2 receptor (Cavia porcellus) (P47747 whole entry): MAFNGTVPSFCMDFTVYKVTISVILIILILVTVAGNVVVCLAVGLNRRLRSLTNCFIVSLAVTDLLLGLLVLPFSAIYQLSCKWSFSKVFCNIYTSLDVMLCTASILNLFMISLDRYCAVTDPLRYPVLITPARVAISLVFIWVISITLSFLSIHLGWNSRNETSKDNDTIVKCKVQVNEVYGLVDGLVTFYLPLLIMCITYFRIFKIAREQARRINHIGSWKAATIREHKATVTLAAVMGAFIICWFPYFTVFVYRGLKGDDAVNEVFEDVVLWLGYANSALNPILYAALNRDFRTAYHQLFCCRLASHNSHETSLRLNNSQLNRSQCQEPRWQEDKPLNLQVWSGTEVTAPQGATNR
# In short: (§1)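 Right atrium from male guinea pigs (350–500 g), spontaneously beating, in McEvan's solution at 32.5 °C gassed with O2/5% CO2; 1 h equilibration. Beating rate recorded with a heart frequency meter. Cumulative histamine standard curve (10⁻⁷–10⁻⁵ M bath) run first; after washing, full curve of test agonist. One test per preparation, 3–4 experiments; EC50 mean ± sem (Sachs).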
# Rattus norvegicus [4] = species: Rattus norvegicus; test: In vitro H3 agonistic activity against K+ induced histamine in slices of rat brain cortex.
# [5] = molecular target: Histamine H1 receptor (Cavia porcellus) (UniProt P31389); test: Intrinsic activity against histamine H1 receptor in guinea pig ileum; type: tissue-based
# Sequence of Histamine H1 receptor (Cavia porcellus) (P31389 whole entry): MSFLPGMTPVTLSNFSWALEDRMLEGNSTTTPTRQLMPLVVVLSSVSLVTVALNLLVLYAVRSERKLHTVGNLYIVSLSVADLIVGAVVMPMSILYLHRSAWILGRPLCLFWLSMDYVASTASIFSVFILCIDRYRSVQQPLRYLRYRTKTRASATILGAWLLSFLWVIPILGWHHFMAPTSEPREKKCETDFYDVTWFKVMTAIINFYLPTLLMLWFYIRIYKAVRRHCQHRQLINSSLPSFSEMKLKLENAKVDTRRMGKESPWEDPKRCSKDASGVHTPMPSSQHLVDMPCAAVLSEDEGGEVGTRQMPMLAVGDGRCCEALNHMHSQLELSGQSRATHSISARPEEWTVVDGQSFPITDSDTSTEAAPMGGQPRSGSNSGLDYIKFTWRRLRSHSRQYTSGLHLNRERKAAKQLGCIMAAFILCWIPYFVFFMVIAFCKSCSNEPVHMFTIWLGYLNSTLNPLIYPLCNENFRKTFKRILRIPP
# In short: (§2)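 Male guinea pigs (350–500 g); 3 cm ileum pieces in Tyrode solution at 37 °C, gassed with O2 containing 5% CO2. Isotonic recording of contraction. A histamine standard curve is run first, with geometrically increasing bath concentrations up to maximal contraction. After washing, a cumulative concentration-response curve of the test agonist follows. Three or four experiments; EC50 as mean ± sem by the method of Sachs.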
# Cavia porcellus [6] = species: Cavia porcellus; test: H2 agonistic activity by taking spontaneously beating guinea pig right atrium; type: functional, Cardiac atrium; details: for pEC50: Cavia porcellus, Cardiac atrium, read-out: EC50; in short: as §1
# Cavia porcellus [7] = species: Cavia porcellus; test: H1 agonistic activity by taking guinea pig ileum contraction; type: functional; details: for pEC50: Cavia porcellus, Ileum, read-out: EC50; in short: as §2
# Rattus norvegicus [8] = species: Rattus norvegicus; test: H3 agonistic activity against K+ induced histamine in slices of rat brain cortex.; type: functional
# In short: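 Cortical slices (0.3 mm) from male Wistar rats (170–190 g), preloaded 30 min with [³H]-L-histidine (0.3 μM) and washed. Agonist added 5 min before depolarization; slices (2–3 mg protein) incubated 2 min at 37 °C with 2 or 30 mM KCl (final). Stopped by rapid centrifugation; [³H]histamine in tissue and medium quantified. 3–4 experiments; EC50 mean ± sem (Parker and Waud).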
# [9] = Kinetic constant Km value of the enzyme; type: ADME
# In short: (§3)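 Histamine N-methyltransferase purified from rat kidney. Increasing substrate concentrations incubated 1 h at 25 °C with unlabeled plus [³H]-S-adenosylmethionine (5 μM final). Stopped with perchloric acid (0.4 N final), then NaOH (1 N final). [³H]-τ-methylhistamine extracted into toluene-isoamyl alcohol (3 + 2) and counted by liquid scintillation.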
# [10] = Kinetic constant Vmax value of the enzyme; type: ADME; in short: as §3
Intrinsic activity [3],Intrinsic activity [5],EC50 (Cavia porcellus [6]),EC50 (Cavia porcellus [7]),pEC50 (Cavia porcellus [6]),pEC50 (Cavia porcellus [7]),pEC50 (Rattus norvegicus [8]; Rattus norvegicus),Structure (SMILES),also measured
–,–,Not Active,Not Active,–,–,–,C[C@@H](N)[C@@H](C)c1c[nH]cn1 (relative stereo),pEC50 (Rattus norvegicus [8]): 6.72
0.66,0.94,–,–,3.03,3.74,7.92,CC(N)C(C)c1c[nH]cn1 (stereo unspecified),–
–,–,Not Active,Not Active,–,–,6.46,Br.Br.C[C@@H](N)[C@@H](C)c1c[nH]cn1,–
–,–,Not Active,Not Active,–,–,8.21,C[C@H](N)[C@@H](C)c1c[nH]cn1 (relative stereo),–
0.86,0.56,–,–,3.39,3.38,8.47,Br.Br.C[C@H](N)[C@H](C)c1c[nH]cn1,Km [9]: 2.8 µM; Vmax [10]: 1.7 nM/h/mg

Structure (SMILES),Intrinsic activity [3],Intrinsic activity [5],EC50 (Cavia porcellus [6]),EC50 (Cavia porcellus [7]),pEC50 (Cavia porcellus [6]),pEC50 (Cavia porcellus [7]),pEC50 (Rattus norvegicus [8]; Rattus norvegicus),also measured
NCCc1c[nH]cn1 [HISTAMINE],1,1,–,–,–,–,–,pEC50 (Cavia porcellus [1]): 6.85; pEC50 (Cavia porcellus [2]): 6.00; pEC50 (Rattus norvegicus [4]): […]
